Measured values reported in ChEMBL document CHEMBL5034012, “Procainamide-SAHA Fused Inhibitors of hHDAC6 Tackle Multidrug-Resistant Malaria Parasites” (J Med Chem, 2021).
Activity calls are given as the source filed them. The calls are words filed in the database; no cut-off is given here.

Assays:
[1] = Inhibition of Plasmodium falciparum NF54 HDAC using extract measured after 60 mins by fluorescence assay
Plasmodium falciparum [2] = assay: Antiplasmodial activity against synchronized ring stage Plasmodium falciparum 3D7 assessed as parasite reduction over one cycle upto 48 hrs at 10 times IC50 concentration; format: functional; settings: time hrs <=48
In short: (§1)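 3D7 culture of mostly rings exposed to drug for 6, 24, 48, 72 or 96h. Then washed, serially diluted 1/3 in fresh RBC and grown 3 weeks. Growth read by SYBR-green I. Number of wells with growth used to back-calculate viable parasites at each time point and derive growth parameters. One experiment, run in duplicate.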

Histone deacetylase 3 = Histone deacetylase 3 (Homo sapiens, UniProt O15379); assay: Inhibition of human recombinant HDAC3 using Tosyl-Gly-ProLys(Ac)-AMC as substrate measured after 60 mins by fluorescence assay
Sequence of Histone deacetylase 3 (O15379 whole entry): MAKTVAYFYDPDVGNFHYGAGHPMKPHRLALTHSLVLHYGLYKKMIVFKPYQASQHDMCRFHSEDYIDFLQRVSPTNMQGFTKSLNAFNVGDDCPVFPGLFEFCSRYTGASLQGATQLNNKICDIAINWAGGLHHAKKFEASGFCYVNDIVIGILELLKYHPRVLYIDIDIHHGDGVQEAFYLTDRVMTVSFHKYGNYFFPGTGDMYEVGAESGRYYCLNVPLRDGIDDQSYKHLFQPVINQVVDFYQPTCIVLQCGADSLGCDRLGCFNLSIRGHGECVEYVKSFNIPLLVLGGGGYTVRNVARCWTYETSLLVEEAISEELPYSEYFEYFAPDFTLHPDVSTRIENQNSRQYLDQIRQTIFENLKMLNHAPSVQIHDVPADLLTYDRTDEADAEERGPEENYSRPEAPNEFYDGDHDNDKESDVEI

Plasmodium falciparum [3] = assay: Antiplasmodial activity against Cambodian multidrug-resistant Plasmodium falciparum isolate incubated for 96 hrs measured by SYBR Green 1 assay; format: functional, organism-based
In short: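 Cambodian isolates chosen by multidrug-resistance pattern, 10 per resistance type. Ring-synchronized cultures at 2% hematocrit and 1% starting parasitemia; 11-point 2-step dilutions from 500nM; 96h incubation, then SYBR-green I read-out. Mefloquine and monodesethylamodiaquine served as positive controls. Triplicate wells, one biological replicate per isolate.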

Plasmodium falciparum [4] = assay: Antiplasmodial activity against Plasmodium falciparum stage IIb-III gametocytes assessed as abnormal morphology by measuring fragile like extensions at highest concentration measured after 72 hrs using Geimsa staining based assay; format: functional
In short: (§2)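 Day-4 stage IIb-III gametocytes (asexuals removed by N-acetyl glucosamine), about 1% gametocytemia at 2% hematocrit, treated 72h at 10, 5, 1 or 0.5 µM against 0.1% DMSO. Then washed and recultured with daily medium changes. Morphology and parasitemia scored daily on Giemsa-stained thin smears.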

Plasmodium falciparum [5] = assay: Antiplasmodial activity against Plasmodium falciparum 3D7 assessed as time to kill initial parasite load at 10 times IC50 concentration; format: functional
In short: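 Parasite reduction rate assay on 3D7 cultures containing mostly rings, with DHA and pyrimethamine as references. Exposure windows of 6, 24, 48, 72 and 96h; cells then washed, serially diluted 1/3 in fresh RBC and grown 3 weeks before SYBR-green I read-out. Number of wells with growth gives viable parasites per time point, per Sanz et al. One experiment in duplicate.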

Plasmodium falciparum [6] = assay: Inhibition of trophozoite-stage Plasmodium falciparum HDAC in using nuclear extract assessed as H4K16 hyperacetylation at 10 times IC50 concentration incubated for 4 hrs by Western blot analysis; settings: in the assay text read “total extract” for “nuclear extract”
In short: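 Parasites exposed 4h at 10× IC50, with CQ and 0.1% DMSO as controls. Saponin-lysed (0.15%) and extracted in Laemmli/DTT buffer; 5.10⁶ parasites loaded per lane. Blots probed with anti-H4K16Ac (1/500) and anti-H3 (1/1000). H4K16Ac band intensity normalized to H3. Three independent experiments.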

HepG2 = assay: cells; format: functional, cell-based; settings: Homo sapiens, HepG2, 72 h
Plasmodium falciparum [7] = assay: Antiplasmodial activity against Plasmodium falciparum stage IIb-III gametocytes assessed as abnormal morphology by measuring rounded/swollen at highest concentration measured after 72 hrs using Geimsa staining based assay; format: functional; in short: as §2
Plasmodium falciparum [8] = assay: Antiplasmodial activity against Plasmodium falciparum 3D7 assessed as DNA damage in trophozoite stage measured upto 72 hrs using Geimsa stain based parasite reduction rate assay; format: functional, organism-based; settings: time hrs <=72
Histone deacetylase 1 = Histone deacetylase 1 (Homo sapiens, UniProt Q13547); assay: Inhibition of human recombinant HDAC1 using Tosyl-Gly-ProLys(Ac)-AMC as substrate measured after 60 mins by fluorescence assay
Sequence of Histone deacetylase 1 (Q13547 whole entry): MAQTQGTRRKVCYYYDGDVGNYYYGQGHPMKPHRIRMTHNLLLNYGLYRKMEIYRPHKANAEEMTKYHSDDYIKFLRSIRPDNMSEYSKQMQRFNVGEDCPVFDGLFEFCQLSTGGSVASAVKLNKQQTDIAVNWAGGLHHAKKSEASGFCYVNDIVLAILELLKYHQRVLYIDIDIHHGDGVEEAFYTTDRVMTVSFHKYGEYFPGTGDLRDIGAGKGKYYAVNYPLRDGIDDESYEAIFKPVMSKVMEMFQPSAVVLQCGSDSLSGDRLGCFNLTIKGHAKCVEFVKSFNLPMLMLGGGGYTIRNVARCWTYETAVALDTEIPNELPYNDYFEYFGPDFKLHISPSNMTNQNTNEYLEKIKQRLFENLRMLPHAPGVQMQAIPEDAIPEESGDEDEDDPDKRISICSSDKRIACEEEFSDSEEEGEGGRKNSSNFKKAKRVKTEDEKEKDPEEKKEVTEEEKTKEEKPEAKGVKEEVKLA

Histone deacetylase 2 = Histone deacetylase 2 (Homo sapiens, UniProt Q92769); assay: Inhibition of human recombinant HDAC2 using Tosyl-Gly-ProLys(Ac)-AMC as substrate measured after 60 mins by fluorescence assay
Sequence of Histone deacetylase 2 (Q92769 whole entry): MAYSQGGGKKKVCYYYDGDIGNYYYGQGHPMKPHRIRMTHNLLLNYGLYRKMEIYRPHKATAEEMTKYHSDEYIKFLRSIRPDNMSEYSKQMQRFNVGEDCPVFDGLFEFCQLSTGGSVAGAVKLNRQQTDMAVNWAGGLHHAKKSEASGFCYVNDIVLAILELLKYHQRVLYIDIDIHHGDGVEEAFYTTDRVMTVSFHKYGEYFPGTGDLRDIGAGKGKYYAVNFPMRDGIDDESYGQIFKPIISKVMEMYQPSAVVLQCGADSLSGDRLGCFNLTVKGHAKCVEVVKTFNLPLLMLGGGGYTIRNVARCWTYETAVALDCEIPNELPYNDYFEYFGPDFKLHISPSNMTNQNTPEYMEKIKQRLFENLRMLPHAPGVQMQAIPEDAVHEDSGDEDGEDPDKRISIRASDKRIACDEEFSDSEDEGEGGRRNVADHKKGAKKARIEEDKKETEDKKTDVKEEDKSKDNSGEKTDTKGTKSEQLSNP

Plasmodium falciparum [9] = assay: Antiplasmodial activity against synchronized ring stage Plasmodium falciparum 3D7 assessed as parasite reduction rate in lag phase by measuring time required to achieve maximum speed of action at 10 times IC50 concentration; format: functional; in short: as §1
[10] = target: T1, Protein deacetylase HDAC6 (Homo sapiens, UniProt Q9UBN7); assay: Inhibition of human recombinant HDAC6 using Tosyl-Gly-ProLys(Ac)-AMC as substrate measured after 60 mins by fluorescence assay
T1 sequence (Q9UBN7 whole entry): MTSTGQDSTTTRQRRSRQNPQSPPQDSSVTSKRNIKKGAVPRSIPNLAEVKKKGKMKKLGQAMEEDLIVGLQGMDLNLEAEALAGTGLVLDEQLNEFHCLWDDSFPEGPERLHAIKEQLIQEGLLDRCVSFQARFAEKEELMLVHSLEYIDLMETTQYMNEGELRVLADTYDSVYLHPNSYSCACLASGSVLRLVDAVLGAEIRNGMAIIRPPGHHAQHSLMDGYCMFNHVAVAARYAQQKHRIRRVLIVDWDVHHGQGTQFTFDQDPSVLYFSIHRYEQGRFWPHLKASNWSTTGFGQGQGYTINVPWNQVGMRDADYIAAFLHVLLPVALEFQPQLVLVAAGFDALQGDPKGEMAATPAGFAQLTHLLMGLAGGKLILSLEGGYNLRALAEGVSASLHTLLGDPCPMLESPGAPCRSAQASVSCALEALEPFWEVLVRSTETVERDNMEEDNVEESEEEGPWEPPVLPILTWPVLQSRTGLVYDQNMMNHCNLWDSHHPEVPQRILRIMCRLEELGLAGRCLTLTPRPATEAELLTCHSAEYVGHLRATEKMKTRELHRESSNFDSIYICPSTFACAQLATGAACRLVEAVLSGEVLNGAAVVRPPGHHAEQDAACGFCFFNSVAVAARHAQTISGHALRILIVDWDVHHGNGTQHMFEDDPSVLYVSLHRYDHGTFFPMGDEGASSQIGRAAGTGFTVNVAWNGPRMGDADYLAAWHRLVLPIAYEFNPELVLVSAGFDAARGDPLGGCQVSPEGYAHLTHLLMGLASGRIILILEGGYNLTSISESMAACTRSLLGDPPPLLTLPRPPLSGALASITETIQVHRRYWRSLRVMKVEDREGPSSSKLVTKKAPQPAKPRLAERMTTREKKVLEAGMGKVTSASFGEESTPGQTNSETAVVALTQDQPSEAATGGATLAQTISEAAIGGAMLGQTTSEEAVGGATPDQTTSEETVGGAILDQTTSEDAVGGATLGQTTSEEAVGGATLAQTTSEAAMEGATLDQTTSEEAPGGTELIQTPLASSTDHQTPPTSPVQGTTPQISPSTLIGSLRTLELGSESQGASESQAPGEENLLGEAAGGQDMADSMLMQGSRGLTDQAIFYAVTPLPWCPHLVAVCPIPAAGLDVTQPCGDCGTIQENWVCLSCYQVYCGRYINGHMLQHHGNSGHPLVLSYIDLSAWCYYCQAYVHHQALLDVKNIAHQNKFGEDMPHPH

O=C(CCCCCCC(=O)Nc1ccc(C(=O)NC2CCNCC2)cc1)NO
IC50 [1]: 480 nM | log(activity) (Plasmodium falciparum [2]): 4.22 | IC50 (Histone deacetylase 3): 110 nM | IC50 (Plasmodium falciparum [3]): 70 nM | Activity (Plasmodium falciparum [4]): <=90% | LT99.9 (Plasmodium falciparum [5]): 34.3 h | fold change (FC) (Plasmodium falciparum [6]): 6 | IC50 (HepG2): 230000 nM | Activity (Plasmodium falciparum [7]): <=90% | Activity (Plasmodium falciparum [8]): Active | IC50 (Histone deacetylase 1): 150 nM | IC50 (Histone deacetylase 2): 270 nM | Time (Plasmodium falciparum [9]): 6 h | IC50 [10]: 19 nM

CCN(CC)CCNC(=O)c1ccc(NC(=O)CCCCCCC(=O)NO)cc1
IC50 [1]: 380 nM | log(activity) (Plasmodium falciparum [2]): 3.8 | IC50 (Histone deacetylase 3): 70 nM | IC50 (Plasmodium falciparum [3]): 76 nM | Activity (Plasmodium falciparum [4]): <=90% | LT99.9 (Plasmodium falciparum [5]): 40.3 h | fold change (FC) (Plasmodium falciparum [6]): 6 | IC50 (HepG2): 8400 nM | Activity (Plasmodium falciparum [7]): <=90% | Activity (Plasmodium falciparum [8]): Active | IC50 (Histone deacetylase 1): 70 nM | IC50 (Histone deacetylase 2): 80 nM | Time (Plasmodium falciparum [9]): 0 h | IC50 [10]: 14 nM
